From ChEMBL document CHEMBL1817581, “Synthesis, antibacterial evaluation and QSAR studies of 7-[4-(5-aryl-1,3,4-oxadiazole-2-yl)piperazinyl] quinolone derivatives” (2011)

Experiments:
Staphylococcus aureus = test: Antibacterial activity against Staphylococcus aureus subsp. aureus MTCC 1430 after 24 hrs by NCCLS M7-A6 serial dilution method; assay type: functional
How it was run: (§1)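 Two-fold tube dilution in culture medium; compounds dissolved in DMSO and diluted to final concentrations starting from 10 μg/ml until MIC reached. Incubated 24 h at 30 °C. MIC taken as the lowest concentration completely inhibiting growth, reported as pMIC (negative log of molar MIC). Medium plus DMSO was the negative control, ciprofloxacin the positive control. Run in triplicate.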

Escherichia coli = test: Antibacterial activity against Escherichia coli MTCC 739 after 24 hrs by NCCLS M7-A6 serial dilution method; assay type: functional; how it was run: as §1
Bacillus subtilis = test: Antibacterial activity against Bacillus subtilis MTCC 2423 after 24 hrs by NCCLS M7-A6 serial dilution method; set-up: unit not given here

| Compound | -logMIC (Staphylococcus aureus) | -logMIC (Escherichia coli) | -logMIC (Bacillus subtilis) |
| --- | --- | --- | --- |
| CCn1cc(C(=O)O)c(=O)c2cc(F)c(N3CCN(c4nnc(-c5ccccc5)o4)CC3)cc21 | 2.58 | 2.65 | 2.58 |
| O=C(O)c1cn(C2CC2)c2cc(N3CCN(c4nnc(-c5cccc([N+](=O)[O-])c5)o4)CC3)c(F)cc2c1=O | 2.24 | 2.17 | 2.28 |
| COc1c(N2CCN(c3nnc(-c4ccc([N+](=O)[O-])cc4)o3)C(C)C2)c(F)cc2c(=O)c(C(=O)O)cn(C3CC3)c12 (stereo unspecified) | 3.61 | 3.24 | 3.11 |
| CCn1cc(C(=O)O)c(=O)c2cc(F)c(N3CCN(c4nnc(-c5ccc([N+](=O)[O-])c([N+](=O)[O-])c5)o4)CC3)cc21 | 3.24 | 3.63 | 3.87 |
| COc1ccc(-c2nnc(N3CCN(c4cc5c(cc4F)c(=O)c(C(=O)O)cn5C4CC4)CC3)o2)cc1 | 3.12 | 3.2 | 3.09 |
| COc1ccc(-c2nnc(N3CCN(c4c(F)cc5c(=O)c(C(=O)O)cn(C6CC6)c5c4OC)CC3C)o2)cc1OC (stereo unspecified) | 3.36 | 3.27 | 3.27 |
| CCn1cc(C(=O)O)c(=O)c2cc(F)c(N3CCN(c4nnc(-c5ccccc5Cl)o4)CC3)cc21 | 3.21 | 3.6 | 3.21 |
| O=C(O)c1cn(C2CC2)c2cc(N3CCN(c4nnc(-c5ccccc5)o4)CC3)c(F)cc2c1=O | 3.26 | 3.22 | 3.87 |
| COc1c(N2CCN(c3nnc(-c4cccc([N+](=O)[O-])c4)o3)C(C)C2)c(F)cc2c(=O)c(C(=O)O)cn(C3CC3)c12 (stereo unspecified) | 3.25 | 3.55 | 3.55 |
| CCn1cc(C(=O)O)c(=O)c2cc(F)c(N3CCN(c4nnc(-c5ccc([N+](=O)[O-])cc5)o4)CC3)cc21 | 3.63 | 3.24 | 3.63 |
| O=C(O)c1cn(C2CC2)c2cc(N3CCN(c4nnc(-c5ccc([N+](=O)[O-])c([N+](=O)[O-])c5)o4)CC3)c(F)cc2c1=O | 2.95 | 3.65 | 3.25 |
| COc1ccc(-c2nnc(N3CCN(c4c(F)cc5c(=O)c(C(=O)O)cn(C6CC6)c5c4OC)CC3C)o2)cc1 (stereo unspecified) | 3.17 | 3.07 | 3.09 |
| CCn1cc(C(=O)O)c(=O)c2cc(F)c(N3CCN(c4nnc(-c5ccc(OC)c(OC)c5)o4)CC3)cc21 | 2.43 | 2.68 | 2.43 |
| O=C(O)c1cn(C2CC2)c2cc(N3CCN(c4nnc(-c5ccccc5Cl)o4)CC3)c(F)cc2c1=O | 2.43 | 2.43 | 2.38 |
| COc1c(N2CCN(c3nnc(-c4ccccc4)o3)C(C)C2)c(F)cc2c(=O)c(C(=O)O)cn(C3CC3)c12 (stereo unspecified) | 3.62 | 2.94 | 3.54 |
| CCn1cc(C(=O)O)c(=O)c2cc(F)c(N3CCN(c4nnc(-c5cccc([N+](=O)[O-])c5)o4)CC3)cc21 | 2.84 | 2.69 | 2.84 |
| O=C(O)c1cn(C2CC2)c2cc(N3CCN(c4nnc(-c5ccc([N+](=O)[O-])cc5)o4)CC3)c(F)cc2c1=O | 2.63 | 2.32 | 2.32 |
| COc1c(N2CCN(c3nnc(-c4ccc([N+](=O)[O-])c([N+](=O)[O-])c4)o3)C(C)C2)c(F)cc2c(=O)c(C(=O)O)cn(C3CC3)c12 (stereo unspecified) | 2.64 | 3.66 | 2.96 |
| CCn1cc(C(=O)O)c(=O)c2cc(F)c(N3CCN(c4nnc(-c5ccc(OC)cc5)o4)CC3)cc21 | 3.2 | 3.5 | 3.2 |
| COc1ccc(-c2nnc(N3CCN(c4cc5c(cc4F)c(=O)c(C(=O)O)cn5C4CC4)CC3)o2)cc1OC | 2.91 | 2.67 | 2.67 |
| COc1c(N2CCN(c3nnc(-c4ccccc4Cl)o3)C(C)C2)c(F)cc2c(=O)c(C(=O)O)cn(C3CC3)c12 (stereo unspecified) | 3.24 | 3.17 | 3.24 |
| O=C(O)c1cn(C2CC2)c2cc(N3CCNCC3)c(F)cc2c1=O [CIPROFLOXACIN] | 3.16 | 3.52 | 3.16 |
